The list is not random: actives were taken first. Their share in the collection is about 1.6%.
NOD2-RIPK2 inh – NOD2-RIPK2 protein interaction inhibition. O43353. CHO BLA complementation NOD2-RIPK2, CCF4 ratio. hit rate 0.38% among 360,000. inhibition, % at 4.98 µM. AID 624267; in the data active = inhibition above about 21%;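 note: 0% = vehicle only and 100% = reference blocker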
Dynein cargo inh – dynein cargo transport inhibition; 3617.4 mouse cells, GR-EGFP nuclear translocation imaging; test concentration mostly 20 µM; stimulated with dexamethasone, 1 µM; hits give low values; z-score, hits read low; hit rate 0.47% among 220,000; AID 1381;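 active = plate z-score of nuclear minus cytoplasmic receptor signal below a set negative limit, without overly bright fluorescence or cell loss, cut at about -3.5 in these data, passing the limit was not always enough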;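 note: z-score of nuclear minus cytoplasmic ring GR-EGFP intensity difference per well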
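medium = tetracycline-free induction medium containing charcoal-stripped FBS | also added = 1.0 µM final dexamethasone stimulus | schedule = 48 h induction, 1 h compound, 30 min dex at 37 °C | technique = fixed, Hoechst-stained cells imaged at 10x for EGFP | measure = GR-EGFP nuclear translocation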
TLR4 MyD88 comp – blocks binding of human TLR4 to MyD88 | inhibition, % at 8.4 µM | AID 861 | HeLa CL3-4 TLR4/MyD88 BLA complementation, FRET ratio | hit rate 0.18% among 200,000 | O00206+Q99836; in the data active = inhibition above about 25%;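 note: 0% = vehicle and 100% = reference inhibitor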
TLR9-MyD88 inh – inhibitors of human TLR9-MyD88 binding. hit rate 0.21% among 340,000. inhibition, % at 4.98 µM. Q9NR96+Q99836. CHO BLA complementation TLR9-MyD88, CCF4 FRET ratio;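 active = inhibition above the mean over all tested compounds plus 3 SD, cut at about 21% in these data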;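 note: 0% = DMSO only wells and 100% = clavulanate BLA inhibitor control wells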
ABHD5 PLIN5 PPI – ABHD5-PLIN5 protein interaction inhibition; Split G. princeps luciferase complementation, luminescence, 4 h; inhibition, % at 4 µM; hit rate 0.78% among 360,000; AID 602281;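 active = inhibition above the mean inhibition across every tested compound plus 3 SD, cut at about 22% in these data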;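 note: 0% = DMSO only wells and the 100% control is not disclosed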
B2AR ag – human beta-2 adrenergic receptor agonism by FAP. P07550. Am2.2-beta2AR cells, FAP receptor internalization, flow cytometry. response, % (concentration not given with the values). hit rate 0.43% among 340,000;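 active = response above a set limit, near 3 SD of response in nonfluorescent compounds, cut at about 42% in these data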
Target sequence (P07550 whole entry, looked up): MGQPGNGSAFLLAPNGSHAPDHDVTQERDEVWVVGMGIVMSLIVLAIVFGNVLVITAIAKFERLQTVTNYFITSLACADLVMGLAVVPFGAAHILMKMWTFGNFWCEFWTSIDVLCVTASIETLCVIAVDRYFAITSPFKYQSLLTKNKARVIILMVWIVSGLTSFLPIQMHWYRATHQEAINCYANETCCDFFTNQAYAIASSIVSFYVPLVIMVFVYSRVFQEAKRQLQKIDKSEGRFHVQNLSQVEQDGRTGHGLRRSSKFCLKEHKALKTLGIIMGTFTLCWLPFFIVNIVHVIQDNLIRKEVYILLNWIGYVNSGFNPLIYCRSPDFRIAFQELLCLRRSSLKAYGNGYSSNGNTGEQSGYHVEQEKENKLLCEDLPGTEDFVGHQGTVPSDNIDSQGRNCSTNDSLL
Numbers without * were called inactive; nt = no result given.

SMILES	NOD2-RIPK2 inh	Dynein cargo inh	TLR4 MyD88 comp	TLR9-MyD88 inh	ABHD5 PLIN5 PPI	B2AR ag
O=C1/C(=C/c2ccccc2)C[C@@]2(O)[C@H]3Cc4ccc(O)c5c4[C@@]2(CCN3CC2CC2)C1O5 (stereo partly specified)	35.0*	nt	nt	7.3	65.2*	69.4*
O=C1NC(=O)N(Cc2ccccc2)C(=O)/C1=C\c1ccco1	-1.2	0.665	7.8	-3.6	3.7	57.6*
CN(C)C(=O)Oc1ccc2c(c1)O/C(=C\c1cccc(Cl)c1)C2=O	3.6	nt	nt	8.6	3.0	53.3*
C=CCCC[C@@H]1OC(=O)CNC(=O)C([C@@H](C)CC)NC(=O)[C@@H]2CCCN2C(=O)C([C@@H](C)CC)OC(=O)[C@H](Cc2ccccc2)N(C)C(=O)[C@H](C(C)C)NC(=O)C1(C)C (stereo partly specified)	-2.1	nt	nt	nt	22.4*	nt
COc1cccc2c1C(=O)c1c(O)c3c(c(O)c1C2=O)CC(O)(C(C)=NO)CC3OC1CC(N)C(O)C(C)O1 (stereo unspecified)	-4.4	nt	nt	-4.1	-4.3	-74.0
COc1ccc(C2=NCC(=O)N(CC(=O)NCc3ccco3)c3sc4c(c32)CCCC4)cc1	-10.0	-0.446	-2.0	8.9	38.0*	-2.6
O=C1CN(O)C(c2ccccc2)=c2cc(Br)ccc2=N1	12.2	nt	nt	-106.1	-5.4	-9.2
CN1C(=O)/C(=C\c2ccc(Br)s2)C(=O)NC1=S	-3.6	nt	nt	-14.0	4.6	26.2
COc1cc2c3c(c1OC)Oc1ccc(cc1)C[C@H]1c4c(cc(OC)c(OC)c4Oc4ccc(cc4)C[C@@H]3N(C)CC2)CCN1C	5.4	nt	nt	1.9	10.9	44.8*
CN1CCN(c2nc3ccccn3c(=O)c2C=C2C(=O)N(C)C(=O)N(C)C2=O)CC1	-6.5	0.211	7.4	9.1	23.0*	8.5
C=C(C)[C@@]12OC3(c4ccccc4)O[C@@H]1C1[C@@H]4O[C@]4(CO)[C@@H](O)[C@]4(O)C(=O)C(C)=C[C@H]4[C@@]1(O3)[C@H](C)[C@H]2OC(=O)/C=C/C=C/c1ccccc1 (stereo partly specified)	-1.7	nt	nt	3.7	-10.3	111.6*
O=C(Cc1ccccc1)NC(Cc1ccc(Cl)cc1)C(=O)O (stereo unspecified)	-0.7	-0.724	nt	4.2	4.0	-2.6
ClCC(Br)CBr (stereo unspecified)	5.9	nt	nt	-15.3	1.5	0.8
Cn1cccc1/C=C1/C(=O)NC(=O)N(Cc2ccc(F)cc2)C1=O	-2.0	1.06	nt	5.8	4.4	18.8
O=C1NC(=S)NC(=O)C1=Cc1cccc2cc3ccccc3cc12	3.8	-2.08	nt	8.4	-1.2	93.5*
Nc1cc(Cl)cc(Cl)c1	-6.0	nt	nt	3.1	-9.1	-0.6
O=C(Cn1ncc2c3ccccc3n(Cc3ccccc3F)c2c1=O)N1CCC2(CC1)OCCO2	-8.5	-0.593	6.1	4.3	-2.8	50.5*
COc1cccc(-n2c(O)c(C=Nc3c(C)n(C)n(-c4ccccc4)c3=O)c(=O)[nH]c2=O)c1	-5.2	-0.271	-4.0	-1.9	4.2	1.3
CC(C)c1ccc(N2C(=O)NC(=O)/C(=C/C=C/c3ccco3)C2=O)cc1	-12.5	-0.068	3.1	1.0	22.1*	14.8
O=C(Cn1ncc2c3ccccc3n(Cc3ccccc3)c2c1=O)N1CCC2(CC1)OCCO2	nt	-0.136	-7.0	nt	nt	nt
CCCCNS(=O)(=O)c1ccc(OCC(=O)N2CCN(Cc3ccc4c(c3)OCO4)CC2)cc1	-1.2	nt	nt	-22.7	-5.7	4.7
CC1=CC(O)C(O)C2(C)C1CC1OC(=O)C(O)C3C(C)C(O)C4(O)OCC13C42 (stereo unspecified)	-4.2	nt	nt	-10.5	-0.5	-31.3
COC(=O)C1=C(c2ccccc2OCc2ccccc2)C[C@@H]2CC[C@H]1N2C(=O)NCc1ccc(Br)cc1	10.4	nt	nt	-11.8	2.3	-4.2
CC(C)c1ccccc1NC1=NCCCS1	0.6	nt	nt	2.7	-3.2	-3.0
CN1C(=O)C(=Cc2sc(=O)n(-c3ccccc3)c2N2CCCCC2)C(=O)N(C)C1=O	-3.3	0.06	nt	-0.4	-1.2	-7.9
SMILES	NOD2-RIPK2 inh	Dynein cargo inh	TLR4 MyD88 comp	TLR9-MyD88 inh	ABHD5 PLIN5 PPI	B2AR ag
O=C1NC(=O)N(c2ccc(F)cc2)C(=O)/C1=C/c1ccsc1	-2.2	1.89	-15.0	1.5	22.9*	3.5
COC(=O)C1=C(c2ccc(C(C)=O)cc2)C[C@@H]2CC[C@H]1N2C(=O)NC1Cc2ccccc2C1	6.7	nt	nt	0.7	1.5	-1.9
COc1ccc(C2C3C=CC(C3)C2C(=O)O)cc1 (stereo unspecified)	-6.4	nt	nt	-1.9	-1.3	nt
CC(=O)OC1C(O)C2=C3C4(C)C1C(C)(C)C(=O)CC4C3(O)C(OC(C)=O)C1(CC1C)C2=O (stereo unspecified)	-20.0	nt	nt	nt	22.3*	nt
FC(F)(F)c1ccc2c(c1)N(CCCN1CCN(CCCl)CC1)c1ccccc1S2	4.5	-0.00195	7.6	-2.0	20.7	68.3*
COc1ccccc1N1CCN(CCc2c[nH]c3cc4c(cc23)OCO4)CC1	0.6	nt	nt	-13.1	-6.4	1.6
COc1ccc2nc(/N=C/c3c(O)n(-c4cccc(Cl)c4)c(=O)[nH]c3=O)sc2c1	-3.2	-0.328	-7.4	2.6	22.9*	4.3
N#CSCC(=O)N1c2ccccc2CCc2ccccc21	10.8	-2.28	-7.8	6.7	2.1	51.8*
COc1cc2c(cc1OC)CC[N+](C)=C2	-12.8	0.304	-0.7	-1.8	-0.4	56.9*
COc1ccc(C(c2ccc(OC)cc2)C(Cl)(Cl)Cl)cc1	-1.6	nt	nt	-12.1	-12.1	3.4
CCc1ccccc1N1C(=O)NC(=O)/C(=C\c2cc(C)n(C)c2C)C1=O	7.1	0.221	-16.2	-3.2	-2.5	60.8*
Cc1cccc(C2=NCC(=O)N(CC(=O)NCc3ccco3)c3sc4c(c32)CCCC4)c1	2.9	-1.08	7.3	-0.7	-0.8	-8.4
CS(=O)(=O)c1ccc(C2=C(CNC(=O)c3cccs3)[C@H]3CC[C@@H](C2)N3Cc2ccco2)cc1	-5.2	nt	nt	0.5	-2.0	nt
Cn1ncnc2c(=O)n(C)c(=O)nc1-2	-16.4	nt	nt	0.0	-28.9	53.1*
O=C1NC(=S)NC(=O)C1=Cc1ccc(Br)s1	2.0	nt	nt	0.6	-10.9	54.0*
COc1cc(OC)c(OC)cc1CNCCc1ccc(OC)c(OC)c1	-6.0	-0.169	-10.5	-5.6	-2.6	-2.7
Cn1cccc1/C=C1/C(=O)NC(=S)N(Cc2ccc(F)cc2)C1=O	-2.2	-0.521	nt	10.5	8.9	60.2*
CCN(CC)C(=O)c1ccc2c(c1)C1C(Cl)C(Sc3ccccc3[N+](=O)[O-])CC1C(C(=O)O)N2 (stereo unspecified)	-7.6	0.243	nt	8.1	23.0*	-0.1
COCCNC(=O)Cn1cc(C=C2C(=O)NC(=O)NC2=O)c2ccccc21	-3.8	nt	nt	1.3	22.5*	-1.4

Screening results from PubChem.
